The target in data set [1] is T1, Sigma non-opioid intracellular receptor 1 (Homo sapiens, UniProt Q99720). The experiment in a line: Binding affinity to human brain sigma1 receptor.
For data set [2], the system named is Brain. Description: Biodistribution in iv dosed CD1 mouse brain after 15 mins by PET imaging analysis. It is filed as ADME, organism-based. The note with it: in vivo, 0.25 h.
A short description of data set [3]: Lipophilicity, log D of the compound at pH 7.4. Type of data set: physicochemical. The note with it: buffer. The procedure, abridged: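 Shake flask: radiotracer (370 kBq) in 3 mL 1-octanol plus 3 mL 0.05 M sodium phosphate buffer pH 7.4, vortexed 3 min at room temperature, then centrifuged. Both phases were gamma-counted and log D = log(cpm/mL octanol ÷ cpm/mL buffer). The octanol layer was repartitioned until values were consistent. Triplicate, repeated three times.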

Data set [4] addresses Sigma non-opioid intracellular receptor 1 (Rattus norvegicus, UniProt Q9R0C9). The experiment in a line: Displacement of (+)-[3H]pentazocine from rat brain sigma1 receptor by competitive binding assay.
The species named for another data set is Rattus norvegicus. The experiment in a line: Selectivity ratio of Ki for rat liver sigma2 receptor to rat brain sigma1 receptor. In a few lines: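 Competition binding used rat brain homogenates for σ1 with (+)-[³H]pentazocine. Rat liver homogenates were used for σ2 with [³H]DTG, in the presence of 10 μM dextrallorphan to mask σ1 sites. Ki values are means ± SD of three experiments, each in triplicate. Selectivity is Ki(σ2)/Ki(σ1).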

Data set [5] is described as follows: Displacement of [3H]-1,3-di-o-tolylguanidine from rat liver sigma2 receptor by competitive binding assay. The procedure, abridged: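 Rat liver homogenate as the σ2 source, with [3H]DTG as radioligand plus 10 μM dextrallorphan to mask σ1 sites, in a competition format. Ki values are mean ± SD of three experiments, each run in triplicate.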
Data set [6] has as its target 3-beta-hydroxysteroid-Delta(8),Delta(7)-isomerase (Homo sapiens, UniProt Q15125). Description: Binding affinity to EBP (unknown origin).
For data set [7], the system named is Brain. Description: Biodistribution in mouse brain after 5 mins by PET imaging analysis. Type of data set: ADME, organism-based. The note with it: in vivo.
The nature of data set [8]: Ratio of drug uptake from mouse brain to blood after 30 mins. Type of data set: ADME, tissue-based. Particulars: brain and blood. In a few lines: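 Male ICR mice (n = 5 per time point) received an intravenous saline solution of the radiotracer (370 kBq, 0.1 mL). They were decapitated at 2, 30, 60 and 120 min. Brain, blood and other organs were weighed and γ-counted against diluted injectate aliquots, decay-corrected, and expressed as %ID/g of wet tissue (mean, SD). The brain/blood ratio is given at each time.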

Data set [9] has as its system Brain. Description: Biodistribution in iv dosed CD1 mouse brain after 30 mins in presence of haloperidol relative to control. It is filed as ADME, organism-based. Particulars: in vivo, 0.5 h.
Data set [10] relates to Liver microsomes. Description: Metabolic stability in rat liver microsomes assessed as retention time by UPLC-MS analysis in presence of beta-NADP. Type of data set: ADME, Microsome. The procedure, abridged:
(§1)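 Rat liver microsomes (2 mg protein/mL) with 100 μM compound and an NADPH-generating system (2 mM β-NADPH, 20 mM glucose 6-phosphate, 2 U G6PDH, 12 mM MgCl₂) in 0.05 M Tris-HCl pH 7.4. Preincubated 3 min, then run 30 min at 37 °C and stopped with ice-cold methanol. Supernatant analysed by UPLC-ESI(+)-MS against compound-free blanks.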
On the technique in general: Liver microsomes are vesicles of endoplasmic reticulum, rich in cytochrome P450 enzymes.

Another data set deals with Liver. The experiment in a line: Metabolic stability in ICR mouse liver assessed as retention time at 18.5 MBq, iv by HPLC analysis. Type of data set: ADME, organism-based. The note with it: in vivo. In a few lines: (§2)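 Male ICR mice given radiotracer iv (18.5 MBq, 0.2 mL), killed at 30 min. Brain and liver were homogenized in ice-cold PBS (0.01 M, pH 7.4) and extracted with ice-cold MeCN. Supernatants were filtered, concentrated and analysed by radio-HPLC on a C18 column, acetonitrile/water with 0.1% TFA (45:55), 1 mL/min.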

Data set [11] in a line: Metabolic stability in ICR mouse liver at 18.5 MBq, iv after 30 mins by HPLC analysis. The note with it: read-out: Stability. It is filed as ADME, organism-based. The procedure, abridged:
as §2

Data set [12] relates to Brain. Description: Metabolic stability in ICR mouse brain at 18.5 MBq, iv after 30 mins by HPLC analysis. Type of data set: ADME, organism-based. The note with it: in vivo, 0.5 h. The procedure, abridged:
as §2

Data set [13] in a line: Ratio of drug uptake from […] mouse brain to blood after 120 mins. Type of data set: ADME, tissue-based. Particulars: brain and blood. In a few lines: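 Male ICR mice (n = 5 per time point) received [18F]tracer (370 kBq, 0.1 mL saline) iv and were decapitated at 2, 30, 60 and 120 min. Brain and blood were weighed and gamma-counted, decay-corrected and expressed as %ID/g against diluted injectate. The brain/blood ratio was taken from these %ID/g values.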

Data set [14] concerns Brain. Description: Biodistribution in mouse brain after 60 mins in presence of haloperidol relative to control. It is filed as ADME, organism-based. Particulars: in vivo, 1 h. In a few lines:
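Male ICR mice (n = 5 per group) got saline (0.1 mL) or haloperidol (0.1 mL, 1.0 mg/kg) via tail vein 5 min before iv [18F]tracer (370 kBq, 0.1 mL, saline). Killed by decapitation at 60 min. Brain was weighed and gamma-counted with decay correction, giving %ID/g against diluted injectate. Control vs blocking compared by two-tailed independent Student's t test.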

The species entered for another data set is Homo sapiens. The experiment in a line: Selectivity ratio of Ki for human sigma2 receptor to human sigma1 receptor.
The test system of data set [15] is Liver microsomes. The experiment in a line: Metabolic stability in rat liver microsomes assessed as retention time at 100 uM by UPLC-MS analysis in presence of beta-NADPH. Type of data set: ADME, Microsome. The procedure, abridged: as §1
Data set [16] addresses Vesicular acetylcholine transporter (Rattus norvegicus, UniProt Q62666). The experiment in a line: Displacement of (-)-[3H]-vesamicol from rat VAChT transfected in rat PC12 cells after 120 mins by competitive binding assay. It is filed as cell-based, PC-12. The procedure, abridged: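 Membrane homogenates from PC12 cells stably expressing rat VAChT, with 1 nM (−)-[3H]vesamicol, test ligand at 10⁻¹¹–10⁻⁵ M, in 50 mM Tris-HCl pH 7.4, 120 min at room temperature. Nonspecific binding was defined with 10 μM (−)-vesamicol. Ki from Cheng–Prusoff; mean of two experiments, each in triplicate.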

Data set [17] has as its target T1, Sigma non-opioid intracellular receptor 1. Description: Binding affinity to sigma1 receptor (unknown origin). The procedure, abridged: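 Radioligand competition binding on rat brain homogenates using (+)-[³H]pentazocine as the competing radioligand. Ki values are means ± SD of three experiments, each performed in triplicate.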
Data set [18] in a line: Binding affinity to sigma2 receptor (unknown origin). More on the design: species or system Homo sapiens.

Structures are written as SMILES.

As usually defined, the Ki is a measure of affinity in units of concentration, obtained from inhibition or displacement. Low readings indicate tighter binding, high ones weaker binding. By logD is commonly meant lipophilicity at a set pH, counting ionised and neutral species. Higher therefore signals a more lipophilic compound. The Kp is the ratio of the level in a tissue or fluid to that in plasma or blood.

Chain of Sigma non-opioid intracellular receptor 1 (Rattus norvegicus, UniProt Q9R0C9) (Q9R0C9 whole entry): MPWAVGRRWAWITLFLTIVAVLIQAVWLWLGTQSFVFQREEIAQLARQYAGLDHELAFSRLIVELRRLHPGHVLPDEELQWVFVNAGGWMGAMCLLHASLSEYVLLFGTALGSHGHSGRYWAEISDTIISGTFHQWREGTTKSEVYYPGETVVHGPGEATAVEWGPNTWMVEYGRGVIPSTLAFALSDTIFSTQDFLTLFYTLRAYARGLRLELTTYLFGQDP
T1 sequence (Q99720 whole entry): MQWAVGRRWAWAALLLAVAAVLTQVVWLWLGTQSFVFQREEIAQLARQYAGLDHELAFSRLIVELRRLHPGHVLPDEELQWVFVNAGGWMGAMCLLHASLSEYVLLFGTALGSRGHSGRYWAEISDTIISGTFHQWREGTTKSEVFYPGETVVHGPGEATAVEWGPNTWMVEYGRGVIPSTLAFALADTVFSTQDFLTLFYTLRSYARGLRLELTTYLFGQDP
Chain of 3-beta-hydroxysteroid-Delta(8),Delta(7)-isomerase (Q15125 whole entry): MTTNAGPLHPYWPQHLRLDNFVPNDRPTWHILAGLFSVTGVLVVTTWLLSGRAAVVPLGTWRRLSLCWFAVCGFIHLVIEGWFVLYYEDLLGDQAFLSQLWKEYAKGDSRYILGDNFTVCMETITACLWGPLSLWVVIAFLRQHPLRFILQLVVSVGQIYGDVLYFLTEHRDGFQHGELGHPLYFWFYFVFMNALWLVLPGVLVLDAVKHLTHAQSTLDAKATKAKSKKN
Chain of Vesicular acetylcholine transporter (Q62666 whole entry): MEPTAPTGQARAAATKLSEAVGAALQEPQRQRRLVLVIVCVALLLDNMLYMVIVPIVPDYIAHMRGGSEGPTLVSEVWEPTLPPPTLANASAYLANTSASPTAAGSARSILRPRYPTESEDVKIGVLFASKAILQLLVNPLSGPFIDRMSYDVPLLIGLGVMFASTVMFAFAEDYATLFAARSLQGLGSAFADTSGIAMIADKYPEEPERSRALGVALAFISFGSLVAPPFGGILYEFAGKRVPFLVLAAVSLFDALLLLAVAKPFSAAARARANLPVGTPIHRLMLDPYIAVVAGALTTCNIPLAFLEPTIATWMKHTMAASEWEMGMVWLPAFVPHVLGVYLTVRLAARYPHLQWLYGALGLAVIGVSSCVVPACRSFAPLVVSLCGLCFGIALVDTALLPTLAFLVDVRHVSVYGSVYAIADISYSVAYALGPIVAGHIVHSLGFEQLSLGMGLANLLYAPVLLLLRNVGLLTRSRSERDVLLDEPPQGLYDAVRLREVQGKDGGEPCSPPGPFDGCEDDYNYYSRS

In the case of `N#Cc1ccc(OCC2CCN(CCC[18F])CC2)cc1`, the Ki in data set [1] is 4.3 nM.
As to `[125I]c1ccc(CN2CCC3(CC2)OCc2ccccc23)cc1`, the Drug uptake in the data set with Brain [2] was determined as 5.28 % ID/g. Besides, the logD in data set [3] is 3.06.
For `FCCOc1ccc(CN2CCC3(CC2)OCc2ccccc23)cn1`, the values for the Ki in [4] and in data set [5] were 2.3 nM and 327 nM, respectively. Also, the Ratio Ki in the data set listed under Rattus norvegicus came to 142.
With `COc1ccc(CCN2CCN(CCCc3ccccc3)CC2)cc1OC` [[11C]SA4503], in data set [6], the Ki was found to be 1.72 nM.
`N#Cc1ccc(OCC2CCN(C/C=C/[123I])CC2)cc1` gave a Ki in data set [1] of 0.67 nM.
For the molecule `COc1ccc(CN2CCC3(CC2)OCc2ccccc23)cc1`, the Ki in data set [4] was determined as 1.7 nM; in [5] it was 276 nM. Besides, the Ratio Ki in the data set listed under Rattus norvegicus was 162.
For `COc1cc(CCN2CCN(CCCc3ccccc3)CC2)ccc1O[11CH3]`, the Drug uptake was 3.61 % ID/g in the data set with Brain [7] and 60% in the data set with Brain [9]. Further, the Kp at 0.5 h in data set [8] came to 11.6.
Regarding `OCc1ccccc1C1(O)CCN(Cc2ccc(OCCF)cc2)CC1`, in the data set with Liver microsomes [10], the Retention_time stood at 1.42 min.
On to `FCCOCCOCCOc1ccc(CN2CCC3(CC2)OCc2ccccc23)cc1`, for which the Ki in [4] is 37.5 nM; in data set [5], 592 nM. Also, the Ratio Ki in the data set listed under Rattus norvegicus is 16.
In the same order, the values of `FCCOCCOc1ccc(CN2CCC3(CC2)OCc2ccccc23)cc1` are 52.9 nM, 860 nM and 16.
For `OCc1ccccc1C1(O)CCN(Cc2ccc(OCC[18F])cc2)CC1`, in the data set on Liver, the Retention_time came to 4.68 min. The remaining at 0.5 h in [11] was 26.9%. The Stability entry with Brain [12] is “Unstable”.
Consider `[18F]CCC1OC2(CCN(Cc3ccccc3)CC2)c2ccccc21` (centres undefined), for which the Drug uptake was determined as 3.88 % ID/g in the data set on Brain [7] and 62% with Brain [14]. For the same molecule, in [13], the Kp at 2 h came out at 18.8.
As to `N#Cc1ccc(OCC2CCN(CCCF)CC2)cc1`, the Ratio Ki in the data set filed under Homo sapiens (tested as the 18F-labelled form) was determined as 33.
As to `Oc1ccc(CN2CCC3(CC2)OCc2ccccc23)cc1`, the Retention_time in the data set with Liver microsomes [10] is reported as 1.74 min.
With `Fc1ccc(CN2CCC3(CC2)OCc2ccccc23)cc1`, the figures for the Ki in [4] and in data set [5] were 0.58 nM and 106 nM, respectively. In the data set filed under Rattus norvegicus, the Ratio Ki was determined as 182.
Turning to `FCCOc1ccc(CN2CCC3(CC2)OCc2ccccc23)cc1`, the Retention_time with Liver microsomes [15] turned out to be 1.82 min. The Ki was 0.79 nM in [4], 631 nM in data set [16] and 277 nM in data set [5]. Besides, the Ratio Ki in the data set filed under Rattus norvegicus worked out at 350.
With `N#Cc1ccc(OCC2CCN(C/C=C/I)CC2)cc1`, in the data set filed under Homo sapiens (tested as the 123I-labelled form), the Ratio Ki was 58.
In the case of `Ic1ccc(CN2CCC3(CC2)OCc2ccccc23)cc1`, the Ki stood at 2.75 nM in data set [4], 2.75 nM in data set [17], 340 nM in [18] and 340 nM in data set [5]. Moreover, in the data set filed under Rattus norvegicus, the Ratio Ki is 123.
In the case of `O=C(CCCN1CCC(O)(c2ccc(Cl)cc2)CC1)c1ccc(F)cc1` [HALOPERIDOL], the affinity in data set [5] corresponds to a Ki of 20.7 nM.

The values are drawn from ChEMBL document CHEMBL2346503, “Synthesis and evaluation of novel (18)F-labeled spirocyclic piperidine derivatives as σ1 receptor ligands for positron emission tomography imaging” (J Med Chem, 2013).
